Compound activity: PubChem, Johns Hopkins Ion Channel Center
KCNQ1 act – human KCNQ1 channel potentiation or activation. P51787. CHO-K1 KCNQ1, thallium flux FluxOR fluorescence; stronger effect = higher value. B-score at 10 µM. hit rate 0.35% among 310,000. AID 2648;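 active means fluorescence ratio B-score, a plate-corrected score, at least three library SD, with initial intensity B-score within 5 SD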
Target sequence (P51787 whole entry, looked up): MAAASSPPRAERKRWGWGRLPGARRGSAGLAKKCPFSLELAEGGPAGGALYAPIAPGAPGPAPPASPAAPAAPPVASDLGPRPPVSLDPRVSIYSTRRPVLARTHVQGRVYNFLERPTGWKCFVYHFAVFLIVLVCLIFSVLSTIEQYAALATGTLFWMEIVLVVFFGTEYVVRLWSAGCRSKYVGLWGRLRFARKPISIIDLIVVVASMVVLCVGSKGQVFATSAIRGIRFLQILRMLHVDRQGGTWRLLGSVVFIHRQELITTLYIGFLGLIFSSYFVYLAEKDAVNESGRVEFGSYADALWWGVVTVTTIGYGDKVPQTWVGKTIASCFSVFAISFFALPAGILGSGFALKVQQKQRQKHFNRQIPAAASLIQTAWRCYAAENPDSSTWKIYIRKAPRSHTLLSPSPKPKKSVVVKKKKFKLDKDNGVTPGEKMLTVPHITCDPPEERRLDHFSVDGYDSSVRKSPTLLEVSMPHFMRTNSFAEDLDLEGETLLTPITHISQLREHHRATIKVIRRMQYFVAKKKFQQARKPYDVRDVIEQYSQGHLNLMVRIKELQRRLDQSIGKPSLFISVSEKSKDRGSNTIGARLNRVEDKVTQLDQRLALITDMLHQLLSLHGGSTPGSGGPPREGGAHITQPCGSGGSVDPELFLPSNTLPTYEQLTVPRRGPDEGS
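System: CHO-K1 cells stably expressing KCNQ1 / Medium: assay buffer for compound exposure, DMSO matched across wells / Reagent: thallium- and potassium-containing depolarizing buffer / Compound: one concentration, matched DMSO / Incubation: 20 min compound pretreatment at room temperature / Measured by: kinetic FluxOR fluorescence, 10 s baseline plus 110 s post-stimulus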
Kir21 block – Kir2.1 (mouse) channel inhibition. HEK293-Kir2.1, FluxOR thallium flux fluorescence; stronger effect = lower value. B-score at 10 µM. hit rate 0.85% among 310,000;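 active means fluorescence ratio B-score at or below minus 3 SD of library scores, with starting-brightness B-score within 2 SD, cut at about -4.2 in these data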;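 further: channel flux triggered by added potassium and thallium sulfate stimulus; B-score of peak minus minimum fluorescence over baseline after thallium stimulus; more negative B-score means stronger Kir2.1 block with less thallium influx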
KCNK9 inh – inhibitors of human KCNK9 two-pore domain potassium channel; HEK293 KCNK9, FluxOR thallium flux fluorescence; stronger effect = lower value; AID 488922; Q9NPC2; B-score at 10 µM; hit rate 1.2% among 310,000;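 active means ratio B-score over 3 SD below the library mean, with starting fluorescence within 5 SD of its mean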;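 further: negative B-score means less thallium flux so channel inhibition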
KCNK3 block – human KCNK3 channel inhibition, primary screen; O14649; CHO-KCNK3 thallium flux, FluxOR fluorescence; stronger effect = lower value; B-score at 10 µM; hit rate 0.84% among 340,000; AID 602410;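 active means B-score under library mean minus 4 SD, starting fluorescence ratio at most library mean plus 5 SD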;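 further: more negative B-score means stronger inhibition of thallium flux through KCNK3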
hERG protect – shields human hERG channel from block by proarrhythmic agents. Q12809. CHO-hERG, FluxOR thallium flux, dofetilide IC70 present. activation (rescue from dofetilide block), less the hit threshold, % at 10 µM. hit rate 0.51% among 310,000. AID 1511;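 active means activation above the mean of controls blocked by dofetilide plus 5 SD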;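 further: thallium influx through hERG after potassium depolarization seen as dye fluorescence rise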
KCNQ1 block – inhibitors of human KCNQ1 potassium channel | AID 2642 | CHO-K1 KCNQ1, FluxOR thallium flux fluorescence; stronger effect = higher value | B-score at 10 µM | hit rate 1.3% among 310,000;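 active means compounds whose thallium flux B-score, printed positive for inhibition, exceeds three library SD while starting fluorescence stays within three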;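 further: channel opened by potassium depolarization with thallium stimulus after 20 min compound exposure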
KCNK9 block conf – human KCNK9 inhibitor confirmation | shares compounds with KCNK9 inh | HEK293 KCNK9 cells, FluxOR thallium flux fluorescence | inhibition, % at 10 µM | hit rate 43% among 4,900 | AID 492992;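 active means thallium signal inhibited by more than 5 SD of the compound-free buffer control wells, on both duplicate plates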;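 further: 0% = assay buffer control wells without compound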
Kir21 sel – selectivity of KCNK9 modulators against mouse Kir2.1 | shares compounds with KCNK9 inh | Kir2.1 cells, FluxOR thallium flux fluorescence | inhibition, % at 10 µM | hit rate 4% among 4,900 | AID 492993;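 active means thallium signal drop more than 5 SD beyond the mean of the no-compound control wells, seen in both duplicate plates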;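 further: signal is fluorescence rise after thallium addition divided by baseline fluorescence; plate controls were assay buffer only for no effect and full block by chlorpromazine control for full effect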
KCNK9 uninduced – second check of KCNK9 modulator effects in non-induced HEK293 cells. shares compounds with KCNK9 inh. FluxOR thallium flux. inhibition, % at 10 µM. hit rate 40% among 4,900;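 active means thallium signal drop beyond 5 SD of the untreated control mean, on both duplicate plates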;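 further: plate controls were buffer only IC0 wells for no effect and SID17386958 at its maximal inhibitory level for full effect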
* marks the source's active call; other numbers are inactive results. Only some compounds are listed: those with a hit (about 3.8% of all), similar ones and a draw of the others.

Results for C=CCSc1nc2c(c(=N)n1CC=C)C1CCCC1S2 (stereo not drawn) ?
KCNQ1 act: inactive; Kir21 block: -0.31; KCNK9 inh: -17.8*; KCNK3 block: inactive; hERG protect: -7.6; KCNQ1 block: inactive; KCNK9 block conf: inactive; Kir21 sel: inactive; KCNK9 uninduced: 36.0%*

Results for CCOc1ccc(-c2nc(CSCC(=O)NC3CCCc4ccccc43)c(C)o2)cc1 (stereo not drawn) ?
KCNQ1 act: inactive; Kir21 block: 0.21; KCNK9 inh: -8.3*; KCNK3 block: inactive; hERG protect: -9.1; KCNQ1 block: 6*; KCNK9 block conf: 43.5%*; Kir21 sel: inactive; KCNK9 uninduced: 42.0%*

How did N#Cc1cn(Cc2ccco2)c(=O)[nH]c1=O do in these assays?
KCNK3 block: inactive

What do the screens show for `C=CCn1c(C)nnc1SCC(=O)NC1CCCCC1`?
KCNQ1 act: inactive; Kir21 block: 1.45; KCNK9 inh: inactive; KCNK3 block: inactive; hERG protect: -3.7; KCNQ1 block: inactive

Results for Cc1nc2ccccc2c2c1C(=O)N(C(C)C)C2=O ?
KCNQ1 act: inactive; Kir21 block: 0.05; KCNK9 inh: inactive; KCNK3 block: inactive; hERG protect: -8.5; KCNQ1 block: inactive

What do the screens show for `COC(=O)c1cccc(C(=O)N2CCCC(Nc3ccc(C)c(C)c3)C2)c1` (stereo not drawn)?
KCNQ1 act: inactive; Kir21 block: -1.81; KCNK9 inh: inactive; KCNK3 block: inactive; hERG protect: -9.8; KCNQ1 block: inactive; KCNK9 block conf: inactive; Kir21 sel: inactive; KCNK9 uninduced: inactive

Results for NC(=S)Nc1ccc(C(F)(F)F)cc1Cl ?
KCNQ1 act: inactive; Kir21 block: 1.3; KCNK9 inh: inactive; KCNK3 block: inactive; hERG protect: -12.1; KCNQ1 block: inactive

What do the screens show for `CC(=O)c1cccc(OCC(O)CNCCc2ccc(Cl)cc2)c1` (stereo not drawn)?
KCNQ1 act: inactive; Kir21 block: -3.55; KCNK9 inh: inactive; KCNK3 block: inactive; hERG protect: -2.2; KCNQ1 block: inactive

Results for Cc1cccc(NC(=O)c2ccccc2OCC(=O)c2ccccc2)c1 ?
KCNQ1 act: inactive; Kir21 block: -1.1; KCNK9 inh: inactive; KCNK3 block: inactive; hERG protect: -12.3; KCNQ1 block: inactive

What do the screens show for `Cc1ccccc1OCC(=O)N1N=C(C(F)(F)F)CC1(O)C(C)(C)C` (stereo not drawn)?
KCNQ1 act: inactive; Kir21 block: -0.1; KCNK9 inh: inactive; KCNK3 block: inactive; hERG protect: -10.8; KCNQ1 block: inactive

How did CCN1C(=O)[C@H]2[C@@H](c3ccc(-c4ccc5c(c4)OCO5)c(OC)c3)N[C@@](C)(C(=O)OC)[C@H]2C1=O do in these assays?
KCNK3 block: inactive

What do the screens show for `O=C1NC(c2ccc(-c3ccccc3[N+](=O)[O-])o2)C(C(=O)c2ccccc2)C(O)(C(F)(F)F)N1` (stereo not drawn)?
KCNQ1 act: inactive; Kir21 block: 0.48; KCNK9 inh: inactive; KCNK3 block: inactive; hERG protect: -6.1; KCNQ1 block: inactive

What do the screens show for `O=C(Cc1coc2ccc3ccccc3c12)NC1CCCc2ccccc21` (stereo not drawn)?
KCNQ1 act: inactive; Kir21 block: -0.34; KCNK9 inh: -11*; KCNK3 block: inactive; hERG protect: -8.7; KCNQ1 block: inactive; KCNK9 block conf: 66.0%*; Kir21 sel: inactive; KCNK9 uninduced: 36.5%*

What do the screens show for `CCOc1ccc(N2CC(C(=O)Nc3ccc4c(c3)OCO4)CC2=O)cc1` (stereo not drawn)?
KCNQ1 act: inactive; Kir21 block: 0.79; KCNK9 inh: inactive; KCNK3 block: inactive; hERG protect: -11.3; KCNQ1 block: inactive; KCNK9 block conf: inactive; Kir21 sel: inactive; KCNK9 uninduced: inactive

Results for CCOC(=O)CN(C(=O)COc1nc(-c2ccccc2)cc(C)c1C#N)c1ccccc1C ?
KCNQ1 act: inactive; Kir21 block: 0.94; KCNK9 inh: inactive; KCNK3 block: inactive; hERG protect: -10.9; KCNQ1 block: inactive; KCNK9 block conf: inactive; Kir21 sel: inactive; KCNK9 uninduced: inactive

What do the screens show for `O=C(NCCS(=O)(=O)c1ccc(Br)cc1)c1c(F)cccc1F`?
KCNQ1 act: inactive; Kir21 block: 0; KCNK9 inh: inactive; KCNK3 block: inactive; hERG protect: -3.7; KCNQ1 block: inactive

How did Cc1cc(/C=C2\C(=N)N3N=C(S(C)(=O)=O)SC3=NC2=O)c(C)n1Cc1ccccc1 do in these assays?
KCNQ1 act: inactive; Kir21 block: 0.2; KCNK9 inh: inactive; KCNK3 block: inactive; hERG protect: -4.7; KCNQ1 block: inactive; KCNK9 block conf: inactive; Kir21 sel: inactive; KCNK9 uninduced: inactive

How did Cc1c(C(=O)N2CCOCC2)oc2ccc(S(=O)(=O)N3CCCC3)cc12 do in these assays?
KCNQ1 act: inactive; Kir21 block: -1.88; KCNK9 inh: inactive; KCNK3 block: inactive; hERG protect: 2.8; KCNQ1 block: inactive

What do the screens show for `N#Cc1ccccc1OCCOCCNC1CCCC1`?
KCNQ1 act: inactive; Kir21 block: 1.16; KCNK9 inh: inactive; KCNK3 block: inactive; hERG protect: -0.7; KCNQ1 block: inactive

How did CCOC(=O)N1CCc2c(sc3c2c(=O)n(Cc2ccccc2)c(=O)n3Cc2ccccc2F)C1 do in these assays?
KCNQ1 act: inactive; Kir21 block: 0.24; KCNK9 inh: inactive; KCNK3 block: inactive; hERG protect: -9.9; KCNQ1 block: inactive; KCNK9 block conf: inactive; Kir21 sel: inactive; KCNK9 uninduced: inactive

Results for Cc1ccc(C)c(N2CCN(CCCc3ccccc3)CC2)c1 ?
KCNQ1 act: inactive; Kir21 block: -0.18; KCNK9 inh: inactive; KCNK3 block: inactive; hERG protect: -2.8; KCNQ1 block: inactive; KCNK9 block conf: inactive; Kir21 sel: inactive; KCNK9 uninduced: inactive

What do the screens show for `CC(C)(C)c1cc(-c2csc(Nc3ccccc3)[n+]2Cc2ccc(C(=O)O)cc2)cc(C(C)(C)C)c1O`?
KCNQ1 act: 15*; Kir21 block: -4.02; KCNK9 inh: inactive; KCNK3 block: inactive; hERG protect: -9.6; KCNQ1 block: inactive; KCNK9 block conf: inactive; Kir21 sel: inactive; KCNK9 uninduced: inactive
